Source: ChEMBL document CHEMBL4257565, “A phenotypic approach to the discovery of compounds that promote non-amyloidogenic processing of the amyloid precursor protein: Toward a new profile of indirect β-secretase inhibitors” (Eur J Med Chem, 2018)
Active and inactive are the calls of the source. No cut-off for these calls is given here.

Key:
Beta-secretase 1 [1] = target: T1, Beta-secretase 1 (Homo sapiens, UniProt P56817); assay: Inhibition of BACE1 in human SH-SY5Y cells harboring wild type APP695 assessed as increase in alphaCTF level at 3 uM by Western blot method relative to chloroquine; format: cell-based
In short: (§1)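 APP C-terminal fragments (αCTFs and AICD) were detected by Western blot and scored as band intensity. Compounds were tested at 1, 3 and 10 µM.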

Beta-secretase 1 [2] = target: T1, Beta-secretase 1; assay: Inhibition of BACE1 in human SH-SY5Y cells harboring wild type APP695 assessed as reduction in amyloid beta (1 to 40) level after 24 hrs by ELISA method; format: cell-based
In short: (§2)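 Aβ1-40 and Aβ1-42 levels were measured by ELISA in APPwt-expressing SH-SY5Y cells after compound treatment.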

Beta-secretase 1 [3] = target: T1, Beta-secretase 1; assay: Inhibition of BACE1 in human SH-SY5Y cells harboring wild type APP695 assessed as increase in AICD level at 3 uM by Western blot method relative to chloroquine; format: cell-based; in short: as §1
Beta-secretase 1 [4] = target: T1, Beta-secretase 1; assay: Inhibition of BACE1 in human SH-SY5Y cells harboring wild type APP695 assessed as increase in alphaCTF level at 3 uM by Western blot method relative to untreated control; format: cell-based; in short: as §1
Beta-secretase 1 [5] = target: T1, Beta-secretase 1; assay: Inhibition of BACE1 in human SH-SY5Y cells harboring wild type APP695 assessed as increase in AICD level at 3 uM by Western blot method relative to untreated control; format: cell-based; in short: as §1
Beta-secretase 1 [6] = target: T1, Beta-secretase 1; assay: Inhibition of BACE1 in human SH-SY5Y cells harboring wild type APP695 assessed as accumulation of APP-CTF level up to 5 uM after 24 hrs by ELISA; format: cell-based
SH-SY5Y [7] = assay: Inhibition of alpha secretase in human SH-SY5Y cells harboring wild type APP695 assessed as increase in sAPPalpha level up to 5 uM after 24 hrs by DAPI staining based electro-chemiluminescence immunoassay; format: cell-based
Beta-secretase 1 [8] = target: T1, Beta-secretase 1; assay: Inhibition of BACE1 in human SH-SY5Y cells harboring wild type APP695 assessed as accumulation of AICD level up to 5 uM after 24 hrs by ELISA; format: cell-based
Primary neuron [9] = assay: Inhibition of autophagy in C57BL6 mouse primary neuronal cells assessed as increase in p62 expression up to 5 uM after 24 hrs by DAPI staining based immunofluorescence assay; format: functional
In short: (§3)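 Autophagy markers were quantified against control: p62 expression and lipidation of LC3-I into LC3-II. Accumulation of p62- and LC3-positive vesicles was scored by immunofluorescence. This was done in SY5Y-APPwt cells and primary neurons.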

SH-SY5Y [10] = assay: Inhibition of autophagy in human SH-SY5Y cells harboring wild type APP695 assessed as increase in lipidation of LC3-1 to LC3-2 up to 5 uM after 24 hrs by DAPI staining based immunofluorescence assay; format: functional, cell-based; in short: as §3
Beta-secretase 1 [11] = target: T1, Beta-secretase 1; assay: Inhibition of BACE1 in human SH-SY5Y cells harboring wild type APP695 assessed as reduction in amyloid beta (1 to 40) level up to 5 uM after 24 hrs by ELISA; format: cell-based; in short: as §2
[12] = target: Beta-secretase 1 (Mus musculus) (UniProt P56818); assay: Inhibition of BACE1 in C57BL6 mouse primary neuronal cells assessed as accumulation of AICD level up to 5 uM after 24 hrs by DAPI staining based immunofluorescence assay
Primary neuron [13] = assay: Inhibition of autophagy in C57BL6 mouse primary neuronal cells assessed as increase in lipidation of LC3-1 to LC3-2 up to 5 uM after 24 hrs by DAPI staining based immunofluorescence assay; format: functional; in short: as §3
SH-SY5Y [14] = assay: Cytotoxicity against human SH-SY5Y cells harboring wild type APP695 assessed as reduction in cell viability after 24 hrs by LDH assay; format: cell-based
Beta-secretase 1 [15] = target: T1, Beta-secretase 1; assay: Inhibition of BACE1 in human SH-SY5Y cells harboring wild type APP695 assessed as reduction in sAPPbeta level up to 5 uM after 24 hrs by DAPI staining based electro-chemiluminescence immunoassay; format: cell-based
Beta-secretase 1 [16] = target: T1, Beta-secretase 1; assay: Inhibition of BACE1 in human SH-SY5Y cells harboring wild type APP695 assessed as reduction in amyloid beta (1 to 42) level up to 5 uM after 24 hrs by ELISA; format: cell-based; in short: as §2
SH-SY5Y [17] = assay: Inhibition of autophagy in human SH-SY5Y cells harboring wild type APP695 assessed as increase in p62 expression up to 5 uM after 24 hrs by DAPI staining based immunofluorescence assay; format: functional, cell-based; in short: as §3
[18] = Cytotoxicity against C57BL6 mouse primary neuronal cells assessed as reduction in cell viability after 24 hrs by LDH assay; format: cell-based; conditions: primary neuron
[19] = target: Beta-secretase 1 (Mus musculus) (UniProt P56818); assay: Inhibition of BACE1 in C57BL6 mouse primary neuronal cells assessed as accumulation of APP-CTF level up to 5 uM after 24 hrs by DAPI staining based immunofluorescence assay
Beta-secretase 1 [20] = target: T1, Beta-secretase 1; assay: Inhibition of BACE1 in human SH-SY5Y cells harboring wild type APP695 assessed as increase in mature APP level up to 5 uM after 24 hrs by ELISA; format: cell-based; conditions: in the assay text read “by Western blot” for “by ELISA”
In short: (§4)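 Full-length APP was resolved and detected with APP-C17 antiserum as two bands. The 110 kDa band is the immature, neosynthesized form and the 115 kDa band is the mature, glycosylated form. Both bands were quantified against the control condition. This was done in SH-SY5Y-APPwt cells and in primary neuronal cultures.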

[21] = target: Beta-secretase 1 (Mus musculus) (UniProt P56818); assay: Inhibition of BACE1 in C57BL6 mouse primary neuronal cells assessed as increase in mature APP level up to 5 uM after 24 hrs by DAPI staining based immunofluorescence assay relative to control
Beta-secretase 1 [22] = target: T1, Beta-secretase 1; assay: Inhibition of recombinant human BACE1 at 10 uM using Mca-S-E-[…]-L-D-AEF-R-K(Dnp)-R-R-NH2 as substrate after 60 mins by fluorescence assay relative to control
In short: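 BACE-1 enzymatic activity was followed by cleavage of the fluorogenic peptide Mca-S-E-V-N-L-D-AE-F-R-K(Dnp)-R-R-NH2.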

Beta-secretase 1 [23] = target: T1, Beta-secretase 1; assay: Inhibition of BACE1 in human SH-SY5Y cells harboring wild type APP695 assessed as increase in mature APP level at 5 uM after 24 hrs by ELISA relative to control; format: cell-based; parameters: scale not given: the % may be the effect or the level left; conditions: in the assay text read “by Western blot” for “by ELISA”; in short: as §4
SH-SY5Y [24] = assay: Inhibition of autophagy in human SH-SY5Y cells harboring wild type APP695 assessed as increase in lipidation of LC3-1 to LC3-2 at 5 uM after 24 hrs by DAPI staining based immunofluorescence assay relative to control; format: functional; parameters: scale not given: the % may be the effect or the level left
In short: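 SY5Y-APPwt cells treated at 5 µM alongside untreated control. LC3-I to LC3-II lipidation quantified from western blot bands. LC3- and p62-positive vesicles scored inside cells by immunofluorescence.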

Primary neuron [25] = assay: Inhibition of autophagy in C57BL6 mouse primary neuronal cells assessed as increase in lipidation of LC3-1 to LC3-2 up to 5 uM after 24 hrs in presence of autophagic inhibitor BafA1 by DAPI staining based immunofluorescence assay; format: functional
In short: (§5)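 Cells were co-treated with compound and the autophagic flux inhibitor bafilomycin A1. p62 and LC3 accumulation were then assessed in SY5Y-APPwt cells and primary neurons.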

Primary neuron [26] = assay: Inhibition of autophagy in C57BL6 mouse primary neuronal cells assessed as increase in lipidation of LC3-1 to LC3-2 at 3 uM after 24 hrs by DAPI staining based immunofluorescence assay; format: functional; in short: as §3
SH-SY5Y [27] = assay: Inhibition of autophagy in human SH-SY5Y cells harboring wild type APP695 assessed as increase in p62 expression at 5 uM after 24 hrs by DAPI staining based immunofluorescence assay relative to control; format: functional; parameters: scale not given: the % may be the effect or the level left; in short: as §3
[28] = target: Beta-secretase 1 (Mus musculus) (UniProt P56818); assay: Inhibition of BACE1 in C57BL6 mouse primary neuronal cells assessed as increase in mature APP level at 3 to 5 uM after 24 hrs by DAPI staining based immunofluorescence assay relative to control; parameters: scale not given: the % may be the effect or the level left
Primary neuron [29] = assay: Inhibition of autophagy in C57BL6 mouse primary neuronal cells assessed as increase in p62 expression at 3 uM after 24 hrs by DAPI staining based immunofluorescence assay; format: functional; in short: as §3
SH-SY5Y [30] = assay: Inhibition of autophagy in human SH-SY5Y cells harboring wild type APP695 assessed as increase in p62 expression up to 5 uM after 24 hrs in presence of autophagic inhibitor BafA1 by DAPI staining based immunofluorescence assay; format: functional, cell-based; in short: as §5
SH-SY5Y [31] = assay: Inhibition of autophagy in human SH-SY5Y cells harboring wild type APP695 assessed as increase in lipidation of LC3-1 to LC3-2 up to 5 uM after 24 hrs in presence of autophagic inhibitor BafA1 by DAPI staining based immunofluorescence assay; format: functional, cell-based; in short: as §5
Primary neuron [32] = assay: Inhibition of autophagy in C57BL6 mouse primary neuronal cells assessed as increase in p62 expression up to 5 uM after 24 hrs in presence of autophagic inhibitor BafA1 by DAPI staining based immunofluorescence assay; format: functional; in short: as §5

T1 sequence (P56817 whole entry, the tested form may be a part): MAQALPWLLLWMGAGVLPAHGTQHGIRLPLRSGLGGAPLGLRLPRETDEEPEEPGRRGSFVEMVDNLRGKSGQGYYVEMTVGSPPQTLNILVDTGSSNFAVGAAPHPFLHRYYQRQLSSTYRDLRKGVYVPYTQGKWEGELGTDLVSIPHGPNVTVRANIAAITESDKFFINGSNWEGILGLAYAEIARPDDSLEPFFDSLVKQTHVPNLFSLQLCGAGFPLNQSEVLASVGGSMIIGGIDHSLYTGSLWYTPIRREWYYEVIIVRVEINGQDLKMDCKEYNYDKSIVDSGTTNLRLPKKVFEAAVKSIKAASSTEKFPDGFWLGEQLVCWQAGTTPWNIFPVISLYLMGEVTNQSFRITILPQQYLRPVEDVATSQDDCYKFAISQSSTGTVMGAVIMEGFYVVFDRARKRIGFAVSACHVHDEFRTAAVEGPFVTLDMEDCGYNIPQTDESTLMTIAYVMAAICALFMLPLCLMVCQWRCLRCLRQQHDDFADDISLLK
Sequence of Beta-secretase 1 (Mus musculus) (P56818 whole entry): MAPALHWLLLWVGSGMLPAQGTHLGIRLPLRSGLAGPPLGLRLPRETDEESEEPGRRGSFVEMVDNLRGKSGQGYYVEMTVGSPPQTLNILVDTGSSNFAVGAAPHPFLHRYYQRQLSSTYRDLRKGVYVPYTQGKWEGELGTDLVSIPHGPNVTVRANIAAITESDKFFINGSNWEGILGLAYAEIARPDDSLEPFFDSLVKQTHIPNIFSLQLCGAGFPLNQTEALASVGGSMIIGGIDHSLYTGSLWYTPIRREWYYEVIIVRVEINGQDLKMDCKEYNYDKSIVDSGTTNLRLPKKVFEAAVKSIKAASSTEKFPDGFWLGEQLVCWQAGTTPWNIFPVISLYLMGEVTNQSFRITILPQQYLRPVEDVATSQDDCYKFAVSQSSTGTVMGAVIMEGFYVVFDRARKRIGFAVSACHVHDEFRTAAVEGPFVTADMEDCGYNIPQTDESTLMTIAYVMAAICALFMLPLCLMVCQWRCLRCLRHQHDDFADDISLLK

SMILES: CN(C)Cc1ccccc1-c1ccc(NCCCN2CCCCC2)cc1
- fold change (FC) (Beta-secretase 1 [1]): 0.9
- IC50 (Beta-secretase 1 [2]): 3.9 µM
- fold change (FC) (Beta-secretase 1 [3]): 0.8

SMILES: c1ccc(-c2ccc(NCCCN3CCCCC3)c(OCCN3CCCCC3)c2)c(CN2CCOCC2)c1
- fold change (FC) (Beta-secretase 1 [1]): 3.1
- IC50 (Beta-secretase 1 [2]): 2.8 µM
- fold change (FC) (Beta-secretase 1 [3]): 1.7

SMILES: CN(C)Cc1ccccc1-c1ccc(NCCN2CCCCC2)c(OCCCCN2CCCCC2)c1
- fold change (FC) (Beta-secretase 1 [1]): 4.4
- fold change (FC) (Beta-secretase 1 [3]): 4.8

SMILES: CN(C)Cc1ccccc1-c1ccc(NCCN2CCCCC2)c(OCCCN2CCCCC2)c1
- fold change (FC) (Beta-secretase 1 [1]): 4.5
- IC50 (Beta-secretase 1 [2]): 2 µM
- fold change (FC) (Beta-secretase 1 [3]): 3.4

SMILES: CN(C)Cc1ccn(-c2ccc(NCCCN3CCCCC3)c(OCCN3CCCCC3)c2)c1
- fold change (FC) (Beta-secretase 1 [1]): 3.6
- IC50 (Beta-secretase 1 [2]): 5 µM
- fold change (FC) (Beta-secretase 1 [3]): 2

SMILES: CN1CCN(Cc2ccccc2-c2ccc(NCCCN3CCCCC3)c(OCCN3CCCCC3)c2)CC1
- fold change (FC) (Beta-secretase 1 [1]): 5.1
- IC50 (Beta-secretase 1 [2]): 2.6 µM
- fold change (FC) (Beta-secretase 1 [3]): 3.7

SMILES: CN(C)Cc1ccccc1-c1ccc(NCCCN2CCCCC2)c(OCCCN2CCCCC2)c1
- fold change (FC) (Beta-secretase 1 [1]): 4.5
- fold change (FC) (Beta-secretase 1 [4]): 50
- fold change (FC) (Beta-secretase 1 [5]): 30
- IC50 (Beta-secretase 1 [2]): 2.1 µM
- fold change (FC) (Beta-secretase 1 [3]): 5.1

SMILES: CN(C)Cc1ccccc1-c1ccc(NCCN2CCCCC2)c(OCCN2CCCCC2)c1
- fold change (FC) (Beta-secretase 1 [1]): 5
- IC50 (Beta-secretase 1 [2]): 1.4 µM
- fold change (FC) (Beta-secretase 1 [3]): 4.8

SMILES: CN(C)Cc1ccccc1-c1ccc(NCCCN2CCCCC2)c(OCCC2CCCCC2)c1
- inhibition (Beta-secretase 1 [6]): inactive
- inhibition (SH-SY5Y [7]): Active
- inhibition (Beta-secretase 1 [8]): inactive
- inhibition (Primary neuron [9]): inactive
- inhibition (SH-SY5Y [10]): inactive
- inhibition (Beta-secretase 1 [11]): Active
- inhibition [12]: inactive
- inhibition (Primary neuron [13]): inactive
- fold change (FC) (Beta-secretase 1 [1]): 0.1
- Activity (SH-SY5Y [14]): Non-Toxic
- inhibition (Beta-secretase 1 [15]): Active
- inhibition (Beta-secretase 1 [16]): Active
- inhibition (SH-SY5Y [17]): inactive
- Activity [18]: Non-Toxic
- inhibition [19]: inactive
- inhibition (Beta-secretase 1 [20]): inactive
- IC50 (Beta-secretase 1 [2]): 2.1 µM
- inhibition [21]: inactive
- inhibition (Beta-secretase 1 [22]): < 10%
- fold change (FC) (Beta-secretase 1 [3]): 0.1

SMILES: CN(C)Cc1ccccc1-c1ccc(NCCCN2CCCCC2)c(OCCN2CCCCC2)c1
- inhibition (Beta-secretase 1 [6]): Active
- Activity (Beta-secretase 1 [23]): 221%
- inhibition (SH-SY5Y [7]): Active
- Activity (SH-SY5Y [24]): 591%
- inhibition (Beta-secretase 1 [8]): Active
- inhibition (Primary neuron [25]): Active
- inhibition (Beta-secretase 1 [11]): Active
- inhibition [12]: Active
- inhibition (Primary neuron [26]): Active
- Activity (SH-SY5Y [27]): 476%
- fold change (FC) (Beta-secretase 1 [1]): 6.4
- Activity [28]: 130%
- Activity (SH-SY5Y [14]): Non-Toxic
- inhibition (Primary neuron [29]): Active
- inhibition (Beta-secretase 1 [15]): Active
- inhibition (SH-SY5Y [30]): Active
- inhibition (SH-SY5Y [31]): Active
- inhibition (Beta-secretase 1 [16]): Active
- Activity [18]: Non-Toxic
- fold change (FC) (Beta-secretase 1 [4]): 30
- fold change (FC) (Beta-secretase 1 [5]): 40
- inhibition [19]: Active
- IC50 (Beta-secretase 1 [2]): 2.8 µM
- inhibition (Primary neuron [32]): Active
- inhibition (Beta-secretase 1 [22]): < 10%
- fold change (FC) (Beta-secretase 1 [3]): 3.6
